Active and inactive are the calls of the source. No cut-off for these calls is given here.

One test relates to BXPC-3. Kind of test: Antiproliferative activity against human BxPC3 cells at 5 uM after 72 hrs in presence of olaparib by CellTiter-Glo luminescent cell viability assay. Type of test: functional, cell-based. Summed up:
(§1)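 BxPC-3 cells grown in RPMI 1640 with 10% FBS, penicillin/streptomycin and 2 mM glutamine. Disruptor given alone or with 10 μM olaparib in medium containing 0.6% DMSO, with the same DMSO in controls. Viability read at 72 h, measured alongside cell death.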
(Cellular ATP, detected with luciferase, serves as a proxy for viable cell number.)
Consider `Cn1ccc2cc(C3CC(c4c(-c5ccccc5)c5cc(Cl)ccc5[nH]c4=O)=NN3C(=O)CCC(=O)O)ccc21` (racemic), for which the result was inactive.

The target in another test is T1, DNA repair protein RAD51 homolog 1 (Homo sapiens, UniProt Q06609).
T1 sequence (Q06609 whole entry): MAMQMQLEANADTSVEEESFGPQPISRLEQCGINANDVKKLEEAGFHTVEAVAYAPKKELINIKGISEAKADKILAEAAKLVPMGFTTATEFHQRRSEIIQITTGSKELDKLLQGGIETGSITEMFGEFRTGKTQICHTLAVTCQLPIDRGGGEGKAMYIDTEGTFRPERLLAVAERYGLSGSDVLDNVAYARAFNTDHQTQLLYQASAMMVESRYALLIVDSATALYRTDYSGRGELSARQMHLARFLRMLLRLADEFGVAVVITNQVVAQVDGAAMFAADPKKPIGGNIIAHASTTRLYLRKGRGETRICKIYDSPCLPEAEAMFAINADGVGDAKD
Put plainly: Inhibition of biotinylated BRC4 peptide binding to His-tagged human RAD51 expressed in Escherichia coli Rosetta(DE3) pLysS cells assessed as BRC4-RAD51 protein -protein interaction by competitive ELISA. The essentials: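 Biotinylated BRC4 peptide coated onto wells, washed with PBS/0.05% Tween-20, blocked with 1% BSA/PBST, then hybridized overnight with human RAD51. Compounds tested at 0.01–100 μM in triplicate with 1% DMSO constant. Bound RAD51 detected with anti-RAD51 and HRP secondary antibody, TMB colorimetric signal quenched with 1 M HCl. EC50 ± SD reported.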
In general terms: An ELISA detects its analyte on a solid surface through an enzyme-linked reagent.
As for `O=C(O)CCC(=O)N1N=C(c2c(O)nc3ccc(Cl)cc3c2-c2ccccc2)CC1c1ccco1` (racemic), the EC50 entry is “Not Active”. As to `COc1ccc(C2CC(c3c(-c4ccccc4)c4ccccc4[nH]c3=O)=NN2C(=O)CCC(=O)O)cc1` (racemic), the EC50 entry is on record as “Not Active”. In the case of `O=C(O)CCC(=O)N1N=C(c2c(-c3ccccc3)c3ccccc3[nH]c2=O)CC1c1cccc(Br)c1` (racemic), the EC50 entry is reported as “Not Active”. For the compound `CC(=O)N1N=C(c2c(-c3ccccc3)c3cc(Cl)ccc3[nH]c2=O)CC1c1ccco1` (racemic), the EC50 entry is reported as “Not Active”. For `CCCn1cc2cc(C3CC(c4c(-c5ccccc5)c5cc(Cl)ccc5[nH]c4=O)=NN3C(=O)CCC(=O)O)ccc2n1` (racemic), the EC50 result is reported as “Not Active”.

For the compound `CC(C)(C)c1ccc(C2CC(c3c(-c4ccccc4)c4cc(Cl)ccc4[nH]c3=O)=NN2C(=O)CCC(=O)O)cc1` (racemic), the EC50 result is “Not Active”. Still for that read-out and setting: under `CS(=O)(=O)NCCC(=O)N1N=C(c2c(-c3ccccc3)c3cc(Cl)ccc3[nH]c2=O)CC1c1ccc(F)cc1` (racemic) stands “Not Active”; under `COc1ccc(C2CC(c3c(O)nc4ccc(Cl)cc4c3-c3ccccc3)=NN2C(=O)CCC(=O)O)cc1` (racemic), “Not Active”; under `CC(=O)N1N=C(c2c(-c3ccccc3)c3cc(Cl)ccc3[nH]c2=O)CC1c1ccc(C(F)(F)F)cc1` (racemic), “Not Active”. As for `CCCn1ncc2cc(C3CC(c4c(-c5ccccc5)c5cc(Cl)ccc5[nH]c4=O)=NN3C(=O)CCC(=O)O)ccc21` (racemic), the EC50 entry is given as “Not Active”. With `NCCC(=O)N1N=C(c2c(-c3ccccc3)c3cc(Cl)ccc3[nH]c2=O)CC1c1ccc(F)cc1` (racemic), the EC50 entry is “Not Active”. On to `O=C(O)CCC(=O)N1N=C(c2c(-c3ccccc3)c3ccccc3[nH]c2=O)CC1c1ccc(F)cc1` (racemic), for which the EC50 result is “Not Active”. On the same count and under the same terms, under `O=C(O)CCC(=O)N1N=C(c2c(-c3ccccc3)c3ccccc3[nH]c2=O)CC1c1ccc(C(F)(F)F)cc1` (racemic) stands “Not Active”. Turning to `O=C(O)CCC(=O)N1N=C(c2c(-c3ccccc3)c3ccccc3[nH]c2=O)CC1c1ccc(Br)cc1` (racemic), the EC50 entry is reported as “Not Active”. Consider `O=C(O)CCC(=O)N1N=C(c2c(-c3ccccc3)c3cc(Cl)ccc3[nH]c2=O)CC1c1ccc2c(cnn2C2CCCCC2)c1` (racemic), for which the EC50 entry is given as “Not Active”. For `O=C(O)CCC(=O)N1N=C(c2c(-c3ccccc3)c3ccccc3[nH]c2=O)CC1c1ccc(Cl)cc1` (racemic), the EC50 result is reported as “Not Active”.

Turning to `O=C(O)CCC(=O)N1N=C(c2c(-c3ccccc3)c3cc(Cl)ccc3[nH]c2=O)CC1c1ccc2nn(C3CCCCC3)cc2c1` (racemic), the EC50 result is reported as “Not Active”.

For `COc1ccc(C2CC(c3c(-c4ccccc4)c4cc(Cl)ccc4[nH]c3=O)=NN2C(=O)CCC(=O)O)cc1F` (racemic), the EC50 entry is on record as “Not Active”. With `COC(=O)CCC(=O)N1N=C(c2c(-c3ccccc3)c3cc(Cl)ccc3[nH]c2=O)CC1c1ccc(F)cc1` (racemic), the EC50 entry is listed as “Not Active”.

For `NC(=O)CCC(=O)N1N=C(c2c(-c3ccccc3)c3cc(Cl)ccc3[nH]c2=O)CC1c1ccc(F)cc1` (racemic), the EC50 entry is “Not Active”.

The subject of the next test is BXPC-3. Put plainly: Antiproliferative activity against human BxPC3 cells at 20 uM after 72 hrs in presence of olaparib by CellTiter-Glo luminescent cell viability assay. Type of test: functional, cell-based. Summed up:
as §1
For `CCn1cc2cc(-c3ccc(C4CC(c5c(-c6ccccc6)c6cc(Cl)ccc6[nH]c5=O)=NN4C(=O)CCC(=O)O)cc3)ccc2n1` (racemic), the outcome was Active.

The next test deals with CAPAN-1. Kind of test: Induction of DNA damage in BRCA2 defective human Capan1 cells assessed as increase in gamma-H2AX labelling […] hrs by immunofluorescence microscopic analysis. Format: functional, cell-based. The essentials: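 Cells exposed 48 h to 20 μM disruptor alone or with 10 μM olaparib, in medium with 0.6% DMSO. Nuclear γ-H2AX foci visualized by immunofluorescence and percentage of labeled nuclei scored. BxPC-3 (functional BRCA2) and Capan-1 (BRCA2-defective) cultures in RPMI 1640 with 10% FBS.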
With `O=C(c1cc(Cc2n[nH]c(=O)c3ccccc23)ccc1F)N1CCN(C(=O)C2CC2)CC1`, the outcome was Active.

Another test deals with T2, DNA repair protein RAD51 homolog 1 (Homo sapiens) (UniProt Q06609).
T2 sequence (whole entry): T1 sequence (Q06609 whole entry)
Kind of test: Inhibition of RAD51 interaction in human BxPC3 cells assessed as inhibition of homologous recombination incubated for 5 hrs by RT-PCR analysis. Format: cell-based. Summed up: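 Commercial two-plasmid recombination assay in BxPC-3 cells, with compound applied at different doses for 5 h simultaneously with plasmid transfection. Tested up to 40 μM, limited by solubility. Dose giving 50% HR inhibition estimated by polynomial regression.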
In the case of `CCC(=O)N1N=C(c2c(-c3ccccc3)c3cc(Cl)ccc3[nH]c2=O)CC1c1ccc(Br)cc1` (racemic), the inhibition entry is “inactive”. `O=C(O)CCC(=O)N1N=C(c2c(-c3ccccc3)c3cc(Cl)ccc3[nH]c2=O)CC1c1ccc(Br)cc1` (racemic): the inhibition result was “inactive”. Turning to `Cn1ccc2cc(C3CC(c4c(-c5ccccc5)c5cc(Cl)ccc5[nH]c4=O)=NN3C(=O)CCC(=O)O)ccc21` (racemic), the inhibition entry is “inactive”. `CCn1cc2cc(-c3ccc(C4CC(c5c(-c6ccccc6)c6cc(Cl)ccc6[nH]c5=O)=NN4C(=O)CCC(=O)O)cc3)ccc2n1` (racemic): the inhibition result is “inactive”. In the case of `CCCn1ncc2cc(C3CC(c4c(-c5ccccc5)c5cc(Cl)ccc5[nH]c4=O)=NN3C(C)=O)ccc21` (racemic), the inhibition entry was “inactive”. Regarding `CC(=O)N1N=C(c2c(-c3ccccc3)c3cc(Cl)ccc3[nH]c2=O)CC1c1ccc(C(C)(C)C)cc1` (racemic), the inhibition result is “inactive”.

Turning to `CCC(=O)N1N=C(c2c(-c3ccccc3)c3cc(Cl)ccc3[nH]c2=O)CC1c1ccc(Cl)cc1` (racemic), the inhibition entry is “inactive”. Regarding `CC(=O)N1N=C(c2c(-c3ccccc3)c3cc(Cl)ccc3[nH]c2=O)CC1c1ccc2c(ccn2C)c1` (racemic), the inhibition result was “inactive”.

The test system of a further test is BXPC-3. Kind of test: Antiproliferative activity against human BxPC3 cells after 72 hrs in presence of olaparib by CellTiter-Glo luminescent cell viability assay. Format: functional, cell-based. The essentials: as §1
For `O=C(O)CCC(=O)N1N=C(c2c(-c3ccccc3)c3cc(Cl)ccc3[nH]c2=O)CC1c1ccc(-c2ccc(F)cc2)cc1` (racemic), the outcome was inactive. Take `CCC(=O)N1N=C(c2c(-c3ccccc3)c3cc(Cl)ccc3[nH]c2=O)CC1c1ccc(Br)cc1` (racemic): the result was inactive. Regarding `CCn1ccc2cc(C3CC(c4c(-c5ccccc5)c5cc(Cl)ccc5[nH]c4=O)=NN3C(=O)CCC(=O)O)ccc21` (racemic), the outcome was inactive. As for `O=C(O)CCC(=O)N1N=C(c2c(-c3ccccc3)c3cc(Cl)ccc3[nH]c2=O)CC1c1ccc(Br)cc1` (racemic), the result was inactive.

Turning to `CC(=O)N1N=C(c2c(-c3ccccc3)c3cc(Cl)ccc3[nH]c2=O)CC1c1ccc(Cl)cc1` (racemic), the result was inactive.

For `O=C(O)CCC(=O)N1N=C(c2c(-c3ccccc3)c3cc(Cl)ccc3[nH]c2=O)CC1c1ccc(-c2ccc(Br)cc2)cc1` (racemic), the outcome was inactive. As for `CCCn1ncc2cc(C3CC(c4c(-c5ccccc5)c5cc(Cl)ccc5[nH]c4=O)=NN3C(C)=O)ccc21` (racemic), the outcome was inactive. For the compound `CCC(=O)N1N=C(c2c(-c3ccccc3)c3cc(Cl)ccc3[nH]c2=O)CC1c1ccc(Cl)cc1` (racemic), the result was inactive.

(Values after ChEMBL document CHEMBL4402564, “Synthetic Lethality in Pancreatic Cancer: Discovery of a New RAD51-BRCA2 Small Molecule Disruptor That Inhibits Homologous Recombination and Synergizes with Olaparib” (J Med Chem, 2020).)
